Screening data from PubChem BioAssay.
NPY-Y2 PAM-ag = potentiates or activates human NPY-Y2 receptor; P49146; cells expressing NPY-Y2, potentiator/agonist read-out; activation, % at 3.6 µM; hit rate 0.45% among 220,000; in the data active means activation above about 27%;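 further: cells stimulated with NPY near EC25 plus isoproterenol at EC100; 0% = vehicle plus submaximal agonist and 100% = vehicle plus saturating agonist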
Target sequence (P49146 whole entry, looked up): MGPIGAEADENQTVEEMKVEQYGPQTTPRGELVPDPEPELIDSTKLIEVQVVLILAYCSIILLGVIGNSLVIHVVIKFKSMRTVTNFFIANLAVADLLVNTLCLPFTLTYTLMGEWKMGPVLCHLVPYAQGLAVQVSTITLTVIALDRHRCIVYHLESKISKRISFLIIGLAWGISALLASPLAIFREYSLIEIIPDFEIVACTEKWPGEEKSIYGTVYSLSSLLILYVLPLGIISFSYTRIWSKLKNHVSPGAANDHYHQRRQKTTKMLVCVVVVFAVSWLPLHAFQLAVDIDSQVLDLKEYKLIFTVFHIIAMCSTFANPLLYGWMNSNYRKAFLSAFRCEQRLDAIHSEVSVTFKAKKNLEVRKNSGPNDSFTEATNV
NPY-Y1 antag = antagonists of human neuropeptide Y receptor Y1; P25929; HEK293-CNG Y1 cells, membrane potential fluorescence; NPY at EC95, then isoproterenol; inhibition, % at 3.6 µM; hit rate 1% among 200,000;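 active means inhibition above the campaign mean inhibition of all tested compounds plus 3 SD, cut at about 20% in these data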;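 further: 0% = DMSO wells given NPY plus isoproterenol and 100% = isoproterenol alone without NPY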
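Material: Y1- and CNG-channel-expressing HEK293 cells / Probe or stimulus: NPY 25 nM then isoproterenol 1 µM plus Ro 20-1724 25 µM / Doses: 3.6 µM single dose, DMSO 0.4% / Schedule: compound incubation 1 h at room temperature, readout 45 min post-stimulation / Signal: membrane potential fluorescence / Benchmarks: isoproterenol-only wells as full block versus NPY-plus-isoproterenol wells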
MT stabilize HCS = stabilizes microtubules in HeLa cells. HeLa tubulin immunostaining HCS, 24 h; share of cells brighter than vehicle mean+2SD. % tubulin-high responders, % at 10 µM. hit rate 0.83% among 200,000. AID 2205;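 active means plate Z-score above 3 for both tubulin-high and condensed-nucleus cell shares, with cell loss under 80%, at 10 µM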;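 further: anti alpha tubulin signal scored within the nucleus-defined area of each cell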
NPY Y2 blocker = antagonists of human neuropeptide Y receptor Y2; hit rate 0.99% among 140,000; P49146; inhibition, % at 2.7 µM; NPY-Y2 expressing cells, antagonist mode;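 further: 0% = vehicle with agonist challenge and 100% = reference antagonist with challenge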
bCat nuc transl = modulators of beta-catenin nuclear translocation; HeLa beta-catenin nuclear translocation, immunofluorescence imaging; nuclear translocation activity, % at 5 µM; hit rate 0.3% among 190,000; AID 1665;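 active means nuclear translocation activity above 50% at 5 µM, with a well cell count of 50 or more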;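 further: per-cell ratio of nuclear to cytoplasmic median beta-catenin stain intensity; plate controls were DMSO negative control for no effect and GSK-3 inhibitor IX positive control for full effect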
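Signal – beta-catenin immunofluorescence imaging with DAPI · Test system – human HeLa cell line · Dosing – 5 µM primary single dose, 0.1% DMSO, 0.02–20 µM confirmation series · Measure – % activation, nuclear-to-cytoplasmic median beta-catenin signal ratio per cell · Incubation – 24 h compound exposure at 37°C, 5% CO2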
NPY-Y1 PAM-ag = potentiates or activates human NPY-Y1 receptor. P25929. activation, % at 3.6 µM. AID 1304. hit rate 0.37% among 220,000. NPY-Y1 expressing cells, potentiator/agonist activation; in the data active means activation above about 33%, passing the limit was not always enough;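 further: cells stimulated with NPY at EC10 then isoproterenol at EC100; 0% = low agonist plus stimulus and 100% = saturating agonist plus stimulus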
NPY-Y1 ant conf = human NPY-Y1 antagonism, confirmation; shares compounds with NPY-Y1 antag; HEK293-CNG NPY-Y1, membrane potential fluorescence, cAMP; NPY challenge against isoproterenol-raised cAMP; inhibition, % at 3.6 µM; hit rate 21% among 1,200; AID 1254; in the data active means inhibition above about 20%;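 further: 0% = vehicle with agonist plus stimulus and 100% = stimulus alone without agonist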
NPY2 antag ctr = human NPY-Y2 antagonism in NPY-Y1 counter-screen. hit rate 28% among 1,200. shares compounds with NPY-Y1 antag. HEK293 NPY-Y2 CNG membrane potential fluorescence; cells given NPY, then isoproterenol. inhibition, % at 3.6 µM;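 further: 0% = DMSO with agonist challenge and 100% = reference antagonist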
Starred values were filed as active, the others as inactive; x = not tested or not shown. Compounds with a hit are over-represented: about 2.6% of the library has one in this group of screens. Unless noted, no stated cut-off is given here; in the data, active means inhibition above about 17%; inactive means the rest.

SMILES | NPY-Y2 PAM-ag | NPY-Y1 antag | MT stabilize HCS | NPY Y2 blocker | bCat nuc transl | NPY-Y1 PAM-ag | NPY-Y1 ant conf | NPY2 antag ctr
CC(=O)N1CCN(c2ccccc2NC(=O)COc2cc(C)ccc2C(C)C)CC1 | -1 | 22* | 3 | 13 | 0 | -28 | 10 | 9
CCOC(=O)C1(CCCc2ccccc2)CCN(C2CCSCC2)CC1 | -10 | 52* | 3 | x | 2 | -10 | 29* | 15
C/C(=N\Nc1nc2ccccc2[nH]1)c1cc2ccccc2o1 | -27 | 33* | 3 | 11 | -1 | -83 | 11 | 17*
Cn1cnnc1SCC(=O)c1cc2ccccc2o1 | 6 | 63* | 3 | x | -1 | 14 | -2 | -1
COc1ccc(C(C)=O)cc1CSc1nnc(-c2ccc(Cl)cc2)n1-c1ccccc1 | 7 | 8 | 1 | 11 | 0 | 9 | x | x
CC#CCN(CC#CC)S(=O)(=O)c1ccc(-n2cnnn2)c(OC)c1 | 10 | 21* | 3 | 17 | x | 2 | 9 | 9
CCOC(=O)c1c(CSCc2ccccc2)oc2ccc(O)c(CN(C)C)c12 | -21 | x | x | x | 4 | 20 | x | x
CCOC(=O)C1=C(C(F)(F)F)Nc2ncnn2C1c1ccc(OC)cc1OC (centres undefined) | -1 | -3 | 4 | 2 | -1 | 3 | x | x
Cn1c(-c2nnn(-c3ccc(F)cc3)n2)cc2ccccc21 | -12 | 3 | 1 | x | 2 | 14 | x | x
COCCCNC(=O)c1ccc(N2CCCC2)c(NS(=O)(=O)c2ccc(C)cc2)c1 | 5 | -4 | 7 | 4 | -4 | 1 | x | x
COc1ccc(N(C)S(=O)(=O)c2cccc(C(=O)NC3CCCCCC3)c2)cc1 | -19 | 39* | 3 | x | -4 | -13 | 10 | 12
CC(=O)NCc1ccc(C(=O)O)cc1 | 0 | x | x | x | 0 | -10 | x | x
O=C(NC1CCS(=O)(=O)C1)Oc1ccc(Cl)cc1 (centres undefined) | 6 | 2 | 2 | 2 | x | -6 | x | x
COc1ccc(C2/C=C\CN(C(=O)c3ccc(C)cc3)[C@H](Cc3ccccc3)C(=O)N2Cc2ccc(F)cc2)cc1 (some centres undefined) | x | x | x | x | -2 | x | x | x
CC(C)CNC(=O)c1ccccc1NC(=O)CN(c1ccccc1)S(=O)(=O)N(C)C | -31 | 4 | 4 | x | -3 | -5 | x | x
C[n+]1ccccc1COc1ccc(C(C)(C)C)cc1 | 16 | -3 | 7 | 5 | x | 1 | x | x
CCc1[nH]nc2c1C(c1ccc(C)o1)C(C#N)=C(N)O2 (centres undefined) | -14 | 1 | 2 | x | 0 | 4 | x | x
COc1ccc(N2CCN(S(=O)(=O)c3ccc(OC)cc3)CC2)cc1 | 2 | 5 | 4 | 0 | -2 | -11 | x | x
COc1cccc(C(=O)Nc2ccc(C)cc2)c1 | 8 | -9 | 4 | 4 | x | -14 | x | x
O=C(NC(=S)Nc1cccc([N+](=O)[O-])c1)c1ccco1 | -10 | 6 | 2 | 1 | 1 | 1 | x | x
Cc1cc2c(=O)n(Cc3ccco3)c(SCC(=O)N3CCCc4ccccc43)nc2s1 | -12 | 22* | 2 | 8 | x | -8 | 1 | 4
Cc1ccccc1C(=O)NNC(=O)c1cc(N)cc([N+](=O)[O-])c1 | 1 | 0 | 1 | 0 | x | 3 | x | x
Cc1ccc(C(C)C)c(OCC(=O)Nc2ccccc2N2CCN(C)CC2)c1 | -8 | 7 | 4 | 8 | -1 | -35 | x | x
NC(=O)COC(=O)CSc1cccc2cccc(Cl)c12 | -34 | 27* | 5 | x | -4 | -48 | 13 | 14
CC(=O)OCc1c(C(F)(F)F)nn(C)c1SCc1ccc(Cl)cc1 | -16 | 5 | 2 | 2 | -2 | -14 | x | x
Cn1c2c(c(=O)n(C)c1=O)C(C(F)(F)F)(C(F)(F)F)N=C(CCC1CCCCC1)N2 | -9 | 22* | 2 | 10 | 0 | -35 | 18 | 40*
